Tests used:
MCF7 = assay: Cytotoxicity against human MCF7 cells after 72 hrs by MTT assay; format: functional, cell-based
In short: (§1)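 Cells grown in RPMI1640 with 10% FBS, penicillin and streptomycin; log-phase cells seeded per well (MCF-7 1.0 × 10^4; A549 4.5 × 10^3). After 24 h, exposed to various concentrations for 72 h.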

A549 = assay: Cytotoxicity against human A549 cells after 72 hrs by MTT assay; format: functional, cell-based; in short: as §1

C[C@@H]1CC[C@]2(C)[C@H](CCC[C@]23CO3)[C@@]1(C)CC/C(=C\C(=O)O)CO
IC50 (MCF7; mcf7): Not Active
IC50 (A549; a549): Not Active

COc1cc2c(cc1O)[C@@H]1Cc3cc(O)c(OC)cc3C(=O)N1CC2
IC50 (MCF7; mcf7): Not Active
IC50 (A549; a549): Not Active

COc1c(O)cc2c(c1OC)-c1nccc(C)c1C2=O [DARIENINE]
IC50 (MCF7; mcf7): Not Active
IC50 (A549; a549): Not Active

COc1cc2c(cc1OC)[C@@H]1Cc3ccc(O)c(OC)c3C(=O)N1CC2
IC50 (MCF7; mcf7): Not Active
IC50 (A549; a549): Not Active

COc1cc2c(cc1OC)[C@@H]1Cc3ccc(OC)c(OC)c3C(=O)N1CC2
IC50 (MCF7; mcf7): Not Active
IC50 (A549; a549): Not Active

C=C1CCC[C@@H]2[C@@](C)(CC/C(=C\C(=O)O)CO)[C@H](C)C[C@H](O)[C@@]12C
IC50 (MCF7; mcf7): Not Active
IC50 (A549; a549): Not Active

COc1cc2c(cc1OC)[C@@H]1Cc3cc(O)c(OC)c(OC)c3C(=O)N1CC2
IC50 (MCF7; mcf7): Not Active
IC50 (A549; a549): Not Active

CC1=CC(=O)C[C@@H]2[C@@](C)(CC/C(C)=C\C(=O)O)[C@H](C)CC[C@@]12C
IC50 (MCF7; mcf7): Not Active
IC50 (A549; a549): Not Active

CC1=CCC[C@@H]2[C@@](C)(CC/C(=C\C(=O)O)CO)[C@H](C)C[C@H](O)[C@@]12C
IC50 (MCF7; mcf7): Not Active
IC50 (A549; a549): Not Active

COc1cc2c(cc1O)[C@@H]1Cc3cc(OC)c(O)c(OC)c3C(=O)N1CC2
IC50 (MCF7; mcf7): Not Active
IC50 (A549; a549): Not Active

CCCCC/C=C\C/C=C\CCCCCCCC(=O)OCC(O)CO (stereo not given)
IC50 (MCF7; mcf7): Not Active
IC50 (A549; a549): Not Active

COc1cc2c(cc1OC)[C@@H]1Cc3ccc(O)c(O)c3C(=O)N1CC2
IC50 (MCF7; mcf7): Not Active
IC50 (A549; a549): Not Active

COc1cc2c(cc1OC)[C@@H]1Cc3cc(O)cc(OC)c3C(=O)N1CC2
IC50 (MCF7; mcf7): Not Active
IC50 (A549; a549): Not Active

COc1cc(/C=C/C(=O)NCCc2ccc(O)c(O)c2)ccc1O [N-TRANS-FERULOYLDOPAMINE]
IC50 (MCF7; mcf7): Not Active
IC50 (A549; a549): Not Active

CC1=CCC[C@@H]2[C@@](C)(CC/C(C=O)=C\C(=O)O)[C@H](C)CC[C@@]12C
IC50 (MCF7; Homo sapiens, MCF7, 72 h, read-out: IC50): 3.7 µM
IC50 (A549; Homo sapiens, A549, 72 h, read-out: IC50): 3.1 µM

Source: ChEMBL document CHEMBL1154791, “Constituents of Polyalthia longifolia var. pendula” (J Nat Prod, 2009)
